Laboratory results as given in the EternaBench riboswitch data.

Key:
[1] = system: MS2 coat protein; assay: apparent Kd, MS2 coat protein; higher = weaker binding; RNA-MaP array
Method in brief: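 On an Illumina sequencing chip, sequenced DNA templates served for transcription of the designed RNAs, which were then bound at room temperature by fluorescently labeled MS2 coat protein at 1.5 nM to 3 μM, with or without input ligand. Apparent Kd is the median of the fits to each cluster's binding curve. Only designs measured on at least 10 clusters were kept.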

[2] = system: MS2 coat protein; assay: apparent Kd, MS2 coat protein; higher = weaker binding; RNA-MaP array; FMN 200 µM where present
Method in brief: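 SNAP-549-labelled MS2 coat protein, doubled from 0.7 or 1.5 nM to 3 µM, was titrated over designs transcribed by stalled E. coli RNA polymerase on Illumina sequencing-chip clusters. Titrations were run without and then with constant ligand in 100 mM Tris-HCl pH 7.5, 80 mM KCl, 4 mM MgCl2, BSA, DTT, yeast tRNA and Tween-20. The apparent Kd is the median of filtered per-cluster fits to green signal normalised to red-channel RNA signal and control-cluster median Fmax.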

[3] = designed as: ON switch for flavin mononucleotide, no ligand
[4] = ligand present: flavin mononucleotide, designed as: ON switch for flavin mononucleotide
[5] = designed as: OFF switch for flavin mononucleotide, no ligand
[6] = ligand present: flavin mononucleotide, designed as: OFF switch for flavin mononucleotide
[7] = designed as: ON switch for tryptophan, no ligand
[8] = ligand present: tryptophan, designed as: ON switch for tryptophan

AGAAAGAAUCAGAAGGCAGAGAUGUCUAUCUACUGAGGAUAUGAAUGACAUGAGGAUCACCCAUGUUGUCAGGCCAGGCCCAAC
apparent Kd [1, 3]: 7.78 nM | apparent Kd [1, 4]: 9.75 nM

CUACGCAUAGGAUAUGCCUACUGGGACAUGAGGAUCACCCAUGUGUUAUUAUCAGCUCCGGCAGAAGGAUGGUACU
apparent Kd [1, 5]: 29.1 nM | apparent Kd [1, 6]: 11.8 nM

AAGAACCAGAUAGGAUAUCCGUUUAAAUCACAAGGAGAAGGAUCAAAUACAAAACAUGAGGAUCACCCAUGUGGAAGAUAGCUA
apparent Kd [1, 3]: 33.2 nM | apparent Kd [1, 4]: 18.7 nM

CUCCUCACCGUGAGGAUAUAGUAUUCCGGUUGUUACUAGAAGGCACAUGAGGAUCACCCAUGUUACGGUUCCCA
apparent Kd [1, 5]: 13.4 nM | apparent Kd [1, 6]: 50.6 nM

AAGUGACAUGAGGAUCACCCAUGUGAGGAUAUGGCUGAACAGAAAUAUGGGAAAAGAGCCAGAAGGCACGCCGG
apparent Kd [1, 5]: 62.3 nM | apparent Kd [1, 6]: 112 nM

CCUGACAUGAGGAUCACCCAUGUGUGAGCACGAGGACCGGUACGGCCGCCACUCGCGUUGCCGGCCGGACUAUCUGGCGAAGUCA
apparent Kd [1, 7]: 32.9 nM | apparent Kd [1, 8]: 35.1 nM

CUGUUAAGUAAAGGAUAUCCUCCAACAGCUAGAGGAGAAGGUUACUCCUUAAUCCACAUGAGGAUCACCCAUGUUAGUGUAAGU
apparent Kd [1, 3]: 11.5 nM | apparent Kd [1, 4]: 10.1 nM

AGCGUGGAUAAAGGAUAUGUACCGGUAACUACAUGAGGAUCACCCAUGUCUUCAGGCCAAAACCGACAGAAGGUUACUUAUCGC
apparent Kd [1, 5]: 21.7 nM | apparent Kd [1, 6]: 20.7 nM

CAUGAGAGAUUGUUUUGUGACUCUAACGAUACCAGAGUAGGACUUCUCCCUUGGCAGCGUGUGACAUGAGGAUCACCCAUGUCCA
apparent Kd ([1]; designed as: OFF switch for theophylline, no ligand): 10.6 nM | apparent Kd ([1]; ligand present: theophylline, designed as: OFF switch for theophylline): 11.7 nM

CCAUGGUUGACGGCCGCCACUCAUUAGUCUUUGAGGUUGGCACAUGAGGAUCACCCAUGUCUGCAGAGGACCGGGUCUCGCCACA
apparent Kd [1, 7]: 44.3 nM | apparent Kd [1, 8]: 44.2 nM

AACUCCACCGCAGGAUAUCCGGUCUCUCUGUAGACGACAUGAGGAUCACCCAUGUAUCCGGGAAUGGAGAAGGGCGGUGCUCCU
apparent Kd [1, 5]: 16.4 nM | apparent Kd [1, 6]: 13 nM

GUACCACAGUCGGCCGCCACUAAGUUGUAUUCCAGCAGGACGAAACAUGAGGAUCACCCAUGUCCUAGGACCGGGACUUCCGUCG
apparent Kd [1, 7]: 21.2 nM | apparent Kd [1, 8]: 21.6 nM

UACAUUCGUCAGGAUAUCCAUCAGCCAGGCCUCGGAGAAGGGACUACAUGAGGAUCACCCAUGUGUAACCUCGU
apparent Kd [1, 5]: 40.4 nM | apparent Kd [1, 6]: 88.8 nM

UGUGCCUAGUAGAAGGCGCCGACUCGCUCACGGCGAGGAUAUACUACUCAGGGCACAUGAGGAUCACCCAUGUGUGAUUCGUAA
apparent Kd [1, 5]: 103 nM | apparent Kd [1, 6]: 23.1 nM

GUUCGUUUGAUAGGAUAUCGCUAUACAUGAGGAUCACCCAUGUUUACCACGCUGGUUUUUCGUACCGAGAAGGAUUCUGAUGAU
apparent Kd [2, 3]: 40.2 nM | apparent Kd [2, 4]: 36.2 nM

UCCUUCUGUUGAGGAUAUGUAAGACAGCGGCCGCUAUGGCAGCACGCUGAUACAGAAGGCAACAUGAGGAUCACCCAUGUUCAA
apparent Kd [2, 5]: 18.9 nM | apparent Kd [2, 6]: 146 nM

AUAAUUUUAUUUUUCCCAAGAAUCAGAAGGCGUUACAUGAGGAUCACCCAUGUUUUGUAUAGUAACGAGGAUAUGAUAUGGUUA
apparent Kd [2, 5]: 15.2 nM | apparent Kd [2, 6]: 14.7 nM

UGCUACGUUUCGUAGCAGUGUCAUCGAGAAGGCCCUGACAUGAGGAUCACCCAUGUUGUUACAUGGGAGGAUAUCGAUGAUACU
apparent Kd [2, 3]: 12.4 nM | apparent Kd [2, 4]: 5.09 nM

UUUAUUAAUUAGAAGGCUUGAUGAAUUACAAUAGACAUGAGGAUCACCCAUGUGUAUUCAUGUCAAGAGGAUAUAGUCAUAUAU
apparent Kd [2, 3]: 11.3 nM | apparent Kd [2, 4]: 6.38 nM

AUCAGCUCGUCAGGAUAUACGUCACUGCGUCAGCAGUGUGGUAAGAUCACAUGAGGAUCACCCAUGUAGAAGGGACGAGCUGAU
apparent Kd [2, 5]: 39.7 nM | apparent Kd [2, 6]: 696 nM

CUAUUACGAGGAUAUGAUUUAAAUAACAUGAGGAUCACCCAUGUUUUUACGUUAUUAUGUUUAGAAGGCGUAUUGU
apparent Kd [2, 5]: 50.1 nM | apparent Kd [2, 6]: 31.4 nM

CCAGAUUUCACAGGAUAUAUUGAUGACAUGAGGAUCACCCAUGUACCGGCAGUAGAAGGGUGAACGCUCGUGACCACGUGCGUG
apparent Kd [2, 3]: 253 nM | apparent Kd [2, 4]: 134 nM

AAUAGAAAGAUUAAUAUGAUUACAUGAGGAUCACCCAUGUAUAAGGAUAUCGACGUCAAUGACGUCGAGAAGGUAUACAUAAUA
apparent Kd [2, 5]: 15.7 nM | apparent Kd [2, 6]: 34 nM

GAGUAGAUCCGAGGAUAUACAAUCCGGAAACGGUACAUGAGGAUCACCCAUGUAGAAGGCGGAUCUACAGGUACUAAAGUACCA
apparent Kd [2, 5]: 6.24 nM | apparent Kd [2, 6]: 8.12 nM

CUGCUCGUAGAGAAGGCGUGGGCACAUGAGGAUCACCCAUGUCGCAGUACGAGGAUAUUUGCCGGCCCGCCCAAAAUGGCGCGG
apparent Kd [2, 3]: 501 nM | apparent Kd [2, 4]: 119 nM

AACACAACAUGAAACAUGAGGAUCACCCAUGUUGUUUGUAAUCAGGAUAUGAUCUCAAGAAUGAAUUAGAAGGGAUAGGGAGGG
apparent Kd [2, 3]: 35.8 nM | apparent Kd [2, 4]: 47.1 nM
